The target of experiment [1] is 5-hydroxytryptamine receptor 2B (Mus musculus) (UniProt Q02152). The experiment can be described thus: Increase of 5HT2B receptor-mediated KCL-induced intracellular calcium influx in mouse DRG neurons at 20 ug/ml. The experiment is classed as functional, cell-based. A digest of the protocol:
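Dorsal root ganglia cells from the cervical and lumbar regions of mice were loaded with Fura-2 AM and imaged individually by fluorescence microscopy at 20 to 25 °C. After baseline, cells were given 25 mM KCl and washed. After return to baseline, compound was applied at 20 µg/mL, then replaced with 25 mM KCl while intracellular Ca2+ was monitored.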
For orientation: Calcium assays in cells follow changes in intracellular calcium, usually with a dye or a luminescent sensor.

The target of experiment [2] is Histamine H1 receptor (Homo sapiens) (UniProt P35367). The experiment can be described thus: Binding affinity to human histamine H1 receptor by radioligand displacement assay. On the technique in general: In a radioligand displacement assay an active substance lowers the binding of a labelled ligand.
Sequence of Histamine H1 receptor (Homo sapiens) (P35367 whole entry): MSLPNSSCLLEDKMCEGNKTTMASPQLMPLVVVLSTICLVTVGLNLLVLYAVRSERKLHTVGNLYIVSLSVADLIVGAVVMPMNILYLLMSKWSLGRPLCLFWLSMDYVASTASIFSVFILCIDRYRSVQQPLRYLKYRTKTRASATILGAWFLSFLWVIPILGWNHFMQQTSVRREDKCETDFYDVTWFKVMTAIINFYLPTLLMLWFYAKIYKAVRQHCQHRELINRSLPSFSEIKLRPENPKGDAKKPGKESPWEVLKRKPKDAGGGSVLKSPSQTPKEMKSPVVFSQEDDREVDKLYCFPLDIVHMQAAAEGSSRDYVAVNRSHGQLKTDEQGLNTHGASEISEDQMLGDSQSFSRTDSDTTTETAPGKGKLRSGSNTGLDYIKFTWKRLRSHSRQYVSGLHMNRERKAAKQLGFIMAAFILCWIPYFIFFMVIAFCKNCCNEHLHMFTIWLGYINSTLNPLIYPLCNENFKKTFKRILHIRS
The species entered for experiment [3] is Homo sapiens. Kind of experiment: Selectivity ratio of Ki for human 5HT1A receptor to Ki for human 5HT2B receptor.
The species named for experiment [4] is Homo sapiens. The experiment can be described thus: Selectivity ratio of Ki for human 5HT6 receptor to Ki for human 5HT2B receptor.
Experiment [5] is filed under the species Homo sapiens. Kind of experiment: Selectivity ratio of Ki for human 5HT5A receptor to Ki for human 5HT2B receptor.
The target in experiment [6] is 5-hydroxytryptamine receptor 1B (Homo sapiens) (UniProt P28222). Kind of experiment: Binding affinity to human 5HT1B receptor at 10 uM by radioligand displacement assay. The method in brief: (§1)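 Primary screen run by the PDSP/NIMH across a 46-target panel. Each compound was tested at a final concentration of 10 µM by radioligand displacement, and initial hits were obtained from this screen.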
Sequence of 5-hydroxytryptamine receptor 1B (Homo sapiens) (P28222 whole entry): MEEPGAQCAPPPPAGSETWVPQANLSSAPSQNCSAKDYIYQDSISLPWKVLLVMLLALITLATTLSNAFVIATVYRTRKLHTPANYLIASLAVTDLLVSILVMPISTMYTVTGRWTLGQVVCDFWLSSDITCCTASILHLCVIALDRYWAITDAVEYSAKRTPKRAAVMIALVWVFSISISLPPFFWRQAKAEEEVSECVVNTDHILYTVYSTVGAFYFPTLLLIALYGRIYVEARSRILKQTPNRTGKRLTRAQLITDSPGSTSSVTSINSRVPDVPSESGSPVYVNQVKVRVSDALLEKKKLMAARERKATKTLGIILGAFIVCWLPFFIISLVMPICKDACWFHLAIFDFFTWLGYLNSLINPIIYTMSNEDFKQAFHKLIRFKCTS

Experiment [7] has as its target 5-hydroxytryptamine receptor 5A (Homo sapiens) (UniProt P47898). The experiment can be described thus: Binding affinity to human 5HT5A receptor at 10 uM by radioligand displacement assay. The method in brief:
as §1

Experiment [8] concerns the target 5-hydroxytryptamine receptor 4 (Homo sapiens) (UniProt Q13639). The experiment can be described thus: Binding affinity to human 5HT4 receptor at 10 uM by radioligand displacement assay. The method in brief:
as §1

The target of experiment [9] is T1, 5-hydroxytryptamine receptor 1A (Homo sapiens) (UniProt P08908).
T1 sequence (whole entry): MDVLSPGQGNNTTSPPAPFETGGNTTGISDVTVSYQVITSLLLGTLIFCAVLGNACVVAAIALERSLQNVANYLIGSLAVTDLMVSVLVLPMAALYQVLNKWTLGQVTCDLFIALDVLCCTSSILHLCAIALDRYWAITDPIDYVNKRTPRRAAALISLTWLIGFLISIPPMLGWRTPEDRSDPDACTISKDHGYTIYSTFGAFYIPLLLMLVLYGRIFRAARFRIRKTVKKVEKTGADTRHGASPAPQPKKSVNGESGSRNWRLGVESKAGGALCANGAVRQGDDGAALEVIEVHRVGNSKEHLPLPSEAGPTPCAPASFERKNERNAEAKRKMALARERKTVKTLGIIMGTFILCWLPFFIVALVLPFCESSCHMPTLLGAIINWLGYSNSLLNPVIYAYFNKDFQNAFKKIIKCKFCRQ
The experiment can be described thus: Binding affinity to human 5HT1A receptor at 10 uM by radioligand displacement assay. A digest of the protocol: as §1

For experiment [10], the species on record is Homo sapiens. Kind of experiment: Selectivity ratio of Ki for human 5HT2A receptor to Ki for human 5HT2B receptor.
For experiment [11], the target named is T2, 5-hydroxytryptamine receptor 2C (Homo sapiens) (UniProt P28335).
T2 sequence (whole entry): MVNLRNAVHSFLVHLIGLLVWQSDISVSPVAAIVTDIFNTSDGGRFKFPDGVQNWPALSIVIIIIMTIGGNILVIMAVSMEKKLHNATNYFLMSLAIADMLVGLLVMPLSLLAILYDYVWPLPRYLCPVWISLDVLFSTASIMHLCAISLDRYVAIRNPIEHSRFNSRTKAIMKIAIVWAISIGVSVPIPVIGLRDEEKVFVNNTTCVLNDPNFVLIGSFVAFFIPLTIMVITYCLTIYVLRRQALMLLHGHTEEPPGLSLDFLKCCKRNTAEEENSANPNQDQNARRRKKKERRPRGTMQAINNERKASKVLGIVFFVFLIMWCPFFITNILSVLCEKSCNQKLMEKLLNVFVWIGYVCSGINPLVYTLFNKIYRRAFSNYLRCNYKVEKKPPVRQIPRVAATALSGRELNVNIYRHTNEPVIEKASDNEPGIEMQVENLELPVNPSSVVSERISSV
The experiment can be described thus: Binding affinity to human 5HT2C receptor at 10 uM by radioligand displacement assay. The method in brief: as §1

Experiment [12] deals with 5-hydroxytryptamine receptor 2A (Homo sapiens) (UniProt P28223). The experiment can be described thus: Binding affinity to human 5HT2A receptor at 10 uM by radioligand displacement assay. A digest of the protocol:
as §1

Experiment [13] concerns the target 5-hydroxytryptamine receptor 7 (Homo sapiens) (UniProt P34969). The experiment can be described thus: Binding affinity to human 5HT7 receptor at 10 uM by radioligand displacement assay. A digest of the protocol: as §1
For experiment [14], the species on record is Homo sapiens. Kind of experiment: Selectivity ratio of Ki for human 5HT1B receptor to Ki for human 5HT2B receptor.
The species named for experiment [15] is Homo sapiens. Kind of experiment: Selectivity ratio of Ki for human 5HT1E receptor to Ki for human 5HT2B receptor.
The species entered for experiment [16] is Homo sapiens. Kind of experiment: Selectivity ratio of Ki for human 5HT1D receptor to Ki for human 5HT2B receptor.
The species named for experiment [17] is Homo sapiens. The experiment can be described thus: Selectivity ratio of Ki for human 5HT2C receptor to Ki for human 5HT2B receptor.
Experiment [18] is filed under the species Homo sapiens. Kind of experiment: Selectivity ratio of Ki for human 5HT3 receptor to Ki for human 5HT2B receptor.
The species named for experiment [19] is Homo sapiens. The experiment can be described thus: Selectivity ratio of Ki for human 5HT4 receptor to Ki for human 5HT2B receptor.
In experiment [20] the target is 5-hydroxytryptamine receptor 1D (Homo sapiens) (UniProt P28221). Kind of experiment: Binding affinity to human 5HT1D receptor at 10 uM by radioligand displacement assay. A digest of the protocol: as §1
Sequence of 5-hydroxytryptamine receptor 1D (Homo sapiens) (P28221 whole entry): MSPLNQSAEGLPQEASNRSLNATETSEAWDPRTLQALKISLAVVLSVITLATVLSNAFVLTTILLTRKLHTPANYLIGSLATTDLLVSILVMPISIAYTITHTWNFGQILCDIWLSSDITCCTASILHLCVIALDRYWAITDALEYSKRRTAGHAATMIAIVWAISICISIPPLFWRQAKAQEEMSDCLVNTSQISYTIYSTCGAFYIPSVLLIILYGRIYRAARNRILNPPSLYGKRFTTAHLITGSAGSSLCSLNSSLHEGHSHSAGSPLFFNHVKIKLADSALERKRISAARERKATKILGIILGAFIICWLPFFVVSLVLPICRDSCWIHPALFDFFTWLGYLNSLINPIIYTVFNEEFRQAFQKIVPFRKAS
The species named for experiment [21] is Homo sapiens. The experiment can be described thus: Selectivity ratio of Ki for human 5HT7 receptor to Ki for human 5HT2B receptor.
Experiment [22] deals with 5-hydroxytryptamine receptor 1E (Homo sapiens) (UniProt P28566). Kind of experiment: Binding affinity to human 5HT1E receptor at 10 uM by radioligand displacement assay. The method in brief:
as §1

The target of experiment [23] is T3, 5-hydroxytryptamine receptor 3A (Homo sapiens) (UniProt P46098).
T3 sequence (whole entry): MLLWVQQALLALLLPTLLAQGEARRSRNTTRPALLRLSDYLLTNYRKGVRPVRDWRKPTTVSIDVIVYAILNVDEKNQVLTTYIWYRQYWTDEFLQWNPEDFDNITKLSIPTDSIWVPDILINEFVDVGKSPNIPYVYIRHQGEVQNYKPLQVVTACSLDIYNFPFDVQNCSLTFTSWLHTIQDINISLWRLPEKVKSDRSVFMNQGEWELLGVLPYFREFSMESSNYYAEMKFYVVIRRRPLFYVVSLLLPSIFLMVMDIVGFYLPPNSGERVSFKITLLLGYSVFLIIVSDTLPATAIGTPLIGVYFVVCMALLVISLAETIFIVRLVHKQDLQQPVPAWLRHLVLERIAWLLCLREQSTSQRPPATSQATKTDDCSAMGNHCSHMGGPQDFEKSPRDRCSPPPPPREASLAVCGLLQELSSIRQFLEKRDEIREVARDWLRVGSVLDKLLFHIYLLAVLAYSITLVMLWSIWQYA
Kind of experiment: Binding affinity to human 5HT3 receptor at 10 uM by radioligand displacement assay. The method in brief:
as §1

For experiment [24], the target named is 5-hydroxytryptamine receptor 6 (Homo sapiens) (UniProt P50406). Kind of experiment: Binding affinity to human 5HT6 receptor at 10 uM by radioligand displacement assay. A digest of the protocol:
as §1

Experiment [25] has as its target Kappa-type opioid receptor (Homo sapiens) (UniProt P41145). The experiment can be described thus: Binding affinity to human kappa opioid receptor by radioligand displacement assay.

Structures are written as SMILES. Activity calls are given as the source filed them. The calls are words filed in the database; no cut-off is given here.

Sequence of 5-hydroxytryptamine receptor 2B (Mus musculus) (Q02152 whole entry): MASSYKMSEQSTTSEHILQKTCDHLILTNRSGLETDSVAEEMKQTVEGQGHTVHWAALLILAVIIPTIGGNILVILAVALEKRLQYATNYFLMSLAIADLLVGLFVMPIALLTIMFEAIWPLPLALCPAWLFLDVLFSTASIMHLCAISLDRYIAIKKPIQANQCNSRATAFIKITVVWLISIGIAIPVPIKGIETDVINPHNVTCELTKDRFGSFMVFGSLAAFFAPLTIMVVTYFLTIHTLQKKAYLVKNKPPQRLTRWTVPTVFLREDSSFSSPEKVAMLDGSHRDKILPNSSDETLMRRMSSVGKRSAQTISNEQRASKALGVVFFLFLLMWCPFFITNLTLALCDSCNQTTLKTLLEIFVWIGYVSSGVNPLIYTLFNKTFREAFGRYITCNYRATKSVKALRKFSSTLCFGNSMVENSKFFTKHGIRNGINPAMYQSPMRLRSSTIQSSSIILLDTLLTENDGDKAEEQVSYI
Sequence of 5-hydroxytryptamine receptor 6 (Homo sapiens) (P50406 whole entry): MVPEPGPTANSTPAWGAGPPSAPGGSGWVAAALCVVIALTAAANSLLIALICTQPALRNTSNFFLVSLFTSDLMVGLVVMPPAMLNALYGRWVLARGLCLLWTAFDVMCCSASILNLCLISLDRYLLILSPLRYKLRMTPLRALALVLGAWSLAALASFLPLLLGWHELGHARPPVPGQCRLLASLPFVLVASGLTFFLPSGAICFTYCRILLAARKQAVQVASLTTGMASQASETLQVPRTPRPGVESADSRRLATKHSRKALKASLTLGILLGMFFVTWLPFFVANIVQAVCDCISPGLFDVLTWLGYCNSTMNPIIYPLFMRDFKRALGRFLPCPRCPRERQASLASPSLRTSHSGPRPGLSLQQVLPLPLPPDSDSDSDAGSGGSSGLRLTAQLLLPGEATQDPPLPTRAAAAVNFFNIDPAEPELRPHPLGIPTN
Sequence of 5-hydroxytryptamine receptor 5A (Homo sapiens) (P47898 whole entry): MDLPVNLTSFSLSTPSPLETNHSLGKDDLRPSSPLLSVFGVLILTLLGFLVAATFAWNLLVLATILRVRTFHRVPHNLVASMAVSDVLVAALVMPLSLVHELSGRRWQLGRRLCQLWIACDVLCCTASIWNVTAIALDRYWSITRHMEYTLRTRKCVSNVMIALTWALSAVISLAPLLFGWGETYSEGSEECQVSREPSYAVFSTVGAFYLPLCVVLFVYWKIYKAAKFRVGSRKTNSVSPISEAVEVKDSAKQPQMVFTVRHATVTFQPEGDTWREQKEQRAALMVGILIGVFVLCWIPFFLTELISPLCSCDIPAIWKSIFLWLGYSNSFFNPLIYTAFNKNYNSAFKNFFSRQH
Sequence of 5-hydroxytryptamine receptor 4 (Homo sapiens) (Q13639 whole entry): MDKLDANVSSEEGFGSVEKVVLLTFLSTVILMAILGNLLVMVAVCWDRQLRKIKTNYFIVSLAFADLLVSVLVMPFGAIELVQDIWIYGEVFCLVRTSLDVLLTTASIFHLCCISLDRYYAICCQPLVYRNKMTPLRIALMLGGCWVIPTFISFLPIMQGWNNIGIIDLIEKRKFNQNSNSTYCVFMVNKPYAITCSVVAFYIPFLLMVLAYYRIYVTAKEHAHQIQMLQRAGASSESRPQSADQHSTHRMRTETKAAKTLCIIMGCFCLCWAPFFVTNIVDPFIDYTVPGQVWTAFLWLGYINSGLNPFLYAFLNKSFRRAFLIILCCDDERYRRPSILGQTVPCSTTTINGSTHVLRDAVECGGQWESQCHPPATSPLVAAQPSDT
Sequence of Kappa-type opioid receptor (Homo sapiens) (P41145 whole entry): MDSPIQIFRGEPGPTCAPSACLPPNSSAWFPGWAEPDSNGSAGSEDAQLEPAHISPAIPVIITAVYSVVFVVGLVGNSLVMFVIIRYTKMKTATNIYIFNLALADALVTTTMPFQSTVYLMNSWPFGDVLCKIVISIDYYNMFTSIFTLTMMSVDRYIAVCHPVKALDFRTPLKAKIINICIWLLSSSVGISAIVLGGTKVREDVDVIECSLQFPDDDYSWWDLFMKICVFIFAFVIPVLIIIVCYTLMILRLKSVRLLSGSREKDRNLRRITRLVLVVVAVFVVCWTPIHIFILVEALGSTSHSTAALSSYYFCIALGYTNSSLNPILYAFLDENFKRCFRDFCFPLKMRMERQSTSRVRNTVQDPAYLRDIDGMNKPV
Sequence of 5-hydroxytryptamine receptor 2A (Homo sapiens) (P28223 whole entry): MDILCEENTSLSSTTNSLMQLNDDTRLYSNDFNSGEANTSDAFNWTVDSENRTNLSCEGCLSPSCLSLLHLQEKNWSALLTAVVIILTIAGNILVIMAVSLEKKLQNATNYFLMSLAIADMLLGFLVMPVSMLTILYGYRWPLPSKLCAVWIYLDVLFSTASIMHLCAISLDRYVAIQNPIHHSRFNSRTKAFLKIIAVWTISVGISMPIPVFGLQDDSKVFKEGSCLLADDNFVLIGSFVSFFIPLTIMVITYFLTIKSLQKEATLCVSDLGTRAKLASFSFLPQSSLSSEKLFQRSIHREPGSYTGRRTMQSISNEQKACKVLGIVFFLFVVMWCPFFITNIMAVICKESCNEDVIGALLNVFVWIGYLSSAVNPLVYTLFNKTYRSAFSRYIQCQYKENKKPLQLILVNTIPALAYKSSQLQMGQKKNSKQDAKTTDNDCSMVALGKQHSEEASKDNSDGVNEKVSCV
Sequence of 5-hydroxytryptamine receptor 1E (Homo sapiens) (P28566 whole entry): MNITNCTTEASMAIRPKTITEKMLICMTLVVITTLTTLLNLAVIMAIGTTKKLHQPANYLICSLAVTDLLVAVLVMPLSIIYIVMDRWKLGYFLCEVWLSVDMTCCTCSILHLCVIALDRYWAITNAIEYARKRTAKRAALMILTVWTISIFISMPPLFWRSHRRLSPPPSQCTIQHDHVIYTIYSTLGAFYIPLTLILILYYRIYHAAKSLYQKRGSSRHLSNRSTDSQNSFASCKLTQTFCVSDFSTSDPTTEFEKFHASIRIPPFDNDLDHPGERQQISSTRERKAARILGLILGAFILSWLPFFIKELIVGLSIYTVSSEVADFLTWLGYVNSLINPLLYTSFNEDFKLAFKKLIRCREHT
Sequence of 5-hydroxytryptamine receptor 7 (Homo sapiens) (P34969 whole entry): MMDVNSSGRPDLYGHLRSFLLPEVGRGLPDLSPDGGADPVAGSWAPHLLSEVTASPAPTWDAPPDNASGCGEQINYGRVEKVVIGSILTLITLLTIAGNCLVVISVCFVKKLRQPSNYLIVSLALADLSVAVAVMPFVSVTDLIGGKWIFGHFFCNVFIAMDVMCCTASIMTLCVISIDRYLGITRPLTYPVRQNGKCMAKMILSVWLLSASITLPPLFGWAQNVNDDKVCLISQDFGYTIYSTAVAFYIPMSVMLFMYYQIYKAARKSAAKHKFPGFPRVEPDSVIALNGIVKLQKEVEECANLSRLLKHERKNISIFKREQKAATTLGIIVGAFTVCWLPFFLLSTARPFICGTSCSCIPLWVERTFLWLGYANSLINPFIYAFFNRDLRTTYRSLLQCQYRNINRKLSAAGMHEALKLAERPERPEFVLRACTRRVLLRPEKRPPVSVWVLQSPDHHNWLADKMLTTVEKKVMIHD

As to `OC[C@@H]1CSC(c2ccccc2O)=N1`, the outcome in [1] was Active.

In turn, `NC(=O)c1csc(-c2ccccc2O)n1` registered an Activity in experiment [2] of 517 nM.

In the case of `C[C@@H]1SC(c2ccccc2O)=N[C@@H]1CO`, the Ratio Ki in [3], in experiment [4], in [5], in experiment [10], in experiment [14] and in [15] was 20 in each case. In addition, the Ratio Ki in [16], in experiment [17], in [18], in [19] and in [21] was 20 throughout. The outcome in experiment [6], in experiment [7], in [8], in [9], in experiment [11] and in experiment [12] was inactive. Moreover, the outcome in [13], in experiment [20], in experiment [22], in experiment [1], in experiment [23] and in experiment [24] was inactive.

Take `NC(=O)C1CSC(c2ccccc2O)=N1` (stereo not drawn): the Activity in experiment [25] amounted to 3.71 µM; in experiment [2] it was 678 nM. For the same compound, in [1], the result was Active.
